# Experimental data from ChEMBL document CHEMBL1137800, “Evaluation of marine sponge metabolites for cytotoxicity and signal transduction activity” (J Nat Prod, 1993).
# Calls of active or inactive are those of the source. The rule behind the calls is not given here.
# How the values were obtained:
# A549 [1] = test: Cytotoxicity against human A549 cells after 48 hrs by MTT assay; type: functional, cell-based; conditions: A549, 48 h
# In short: (§1)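 A549 and HT-29 cells grown in RPMI 1640 with 10% horse serum and exposed at 37° in gentamicin-containing medium, with MeOH vehicle evaporated. Exposure ran 48 h […] before MTT was added for 90 min. Formazan dissolved in acidified iPrOH and A570 read. IC50 from logit-regression of absorbance versus drug-free wells; 5-fluorouracil and adriamycin included as controls.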
# [2] = Cytotoxicity against mouse EL-4.IL-2 cells after 3 to 4 days by Trypan blue exclusion test; type: functional, cell-based
# Mus musculus [3] = species on record: Mus musculus; test: Inhibition of PKC-mediated mouse EL-4.IL-2 cells adherence by MTT assay
# In short: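 Mouse EL-4.IL-2 cells (2.5×10^5/well, within 15 passages of frozen stock) incubated 1 h at 37° with compounds in triplicate, with PMA (16 nM final) or without PMA; final EtOH ≤1.25%. Four shaker wash cycles. Adherent cells read by MTT, 4 h at 37°, formazan dissolved in iPrOH, A570. A parallel unwashed plate without PMA monitored cytotoxicity. Adherence inhibitor: blocks PMA-induced adherence, induces none alone, not cytotoxic.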
# HT-29 = test: Cytotoxicity against human HT-29 cells after 48 hrs by MTT assay; type: functional, cell-based; conditions: HT-29, 48 h; in short: as §1
# P388 = test: Cytotoxicity against mouse P388 cells after 48 hrs by MTT assay; type: functional, cell-based; conditions: P388, 48 h
# In short: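 P-388 cells seeded at 1×10^5 cells/ml in RPMI 1640 with 10% horse serum and gentamicin (50 μg/ml). Exposed 48 h at 37° to compound at 10.0, 1.0, 0.10 or 0.010 μg/ml; MeOH vehicle evaporated under vacuum. MTT added for 90 min, formazan dissolved in acidified iPrOH, A570 read. IC50 from linear regression of logit-transformed absorbance relative to drug-free wells.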
# Mus musculus [4] = species on record: Mus musculus; test: Induction of PKC-mediated mouse EL-4.IL-2 cells adherence by MTT assay
# In short: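 EL-4.IL-2 cells (2.5×10^5/well) in RPMI 1640 with 10% FCS and 2-mercaptoethanol, incubated 1 h at 37° with compound in triplicate, without PMA and also with 16 nM PMA (final), EtOH ≤1.25%. Non-adherent cells removed by four shaking washes. Adherent cells quantified by MTT (4 h) with iPrOH solubilisation at 570 nm. Parallel unwashed plate monitored cytotoxicity.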
# A549 [5] = test: Antitumor activity against human A549 cells xenografted in mouse at 0.3 mg/kg relative to control; type: functional
# M19-MEL = test: Cytotoxicity against human M19-MEL cells; type: functional; conditions: read-out: Log10LC50 (converted)
# Malme-3M = test: Cytotoxicity against human MALME-3M cells; type: functional; conditions: read-out: Log10LC50 (converted)
# SK-MEL-5 = test: Cytotoxicity against human SK-MEL-5 cells; type: functional; conditions: read-out: Log10LC50 (converted)
# Mus musculus [6] = test: Toxicity in human A549 cells xenografted mouse at 0.3 mg/kg; type: organism-based; set-up: dose 0.3 mg/kg; conditions: in vivo
Compound,IC50 (A549 [1]) [µg/mL],IC50 [2] [µg/mL],Activity (Mus musculus [3]),IC50 (HT-29) [µg/mL],IC50 (P388) [µg/mL],Activity (Mus musculus [4]),Activity (A549 [5]),CC50 (M19-MEL) [µM],CC50 (Malme-3M) [µM],CC50 (SK-MEL-5) [µM],Activity (Mus musculus [6]),T/C (A549 [5]) [%]
C[C@H]1CC[C@H]2C(C)(C)CCC[C@]23Oc2ccc(O)cc2C[C@]13C [AUREOL],4.3,9.9,Active,4.7,> 20,,,,,,,
CCCCCCCCCCCCCCCC[C@@]1(OC)C=C[C@@H](CC(=O)OC)OO1 [CHONDRILLIN],0.3,0.4,,1.1,2.4,Active,inactive,,,,,
O[C@]12C=C(c3nccc4c3[nH]c3ccccc34)[C@@H]3CCN(CCCC/C=C\CC1)C[C@@]31C[C@@H]3/C=C\CCCCN3[C@H]12 [MANZAMINE A],1.3,,,0.8,2.4,,,,,,,
CC[C@H](C)[C@H]1C(=O)NCCC(=O)N[C@H]([C@@H](C)CC)C(=O)N(C)[C@@H](C(C)C)C(=O)N(C)[C@@H](C)C(=O)NCCC(=O)N[C@H](CC(C)C)C(=O)N(C)[C@H]([C@@H](C)CC)C(=O)O[C@H](C)[C@H](NC(=O)[C@@H](CC(C)C)N(C)C(=O)[C@@H](NC(=O)COC)C(C)C)C(=O)NCCC(=O)N[C@H](CC(C)C)C(=O)N1C [THEONELLAMINE B],5.3,,,5.1,> 20,,,,,,,
CSc1c2c3c(n1C)C(=O)C(=O)C(Cl)=C3NCC2 [BATZELLINE A],0.7,22.9,,2.8,5.3,Active,inactive,6.61,15.5,6.61,,
O=C1c2nccc(O)c2-c2nc3ccccc3c3ccnc1c23 [MERIDINE],4.5,8.8,,0.2,2,Active,,,,,,
CC1=CC(=O)[C@]2(C)CC[C@H]([C@H](C)CC(=O)CC(C)C)[C@H]2CC1 [REISWIGIN A],7.2,,,6,8.5,,,,,,,
CC1(C)CCC[C@]2(C)[C@H]3C=C4C=C(O)C(=O)C=C4O[C@@]3(C)CC[C@@H]12 [PUUPEHENONE],0.4,,,0.2,1.3,,,,,,,
O=C1C[C@H]2S[C@H]3C[C@]2(C=C1Br)C1=C(N3)C(=O)c2[nH]cc3c2C1=NCC3 [DISCORHABDINE A],0.04,4.8,,0.01,0.1,Active,,,,,,
CN(C)CCc1c2ncsc2c2c3c(c4ccccc4nc13)C=CN2C [DERCITIN],0.07,< 6,Active,0.02,0.2,,,,,,,
COC1=Cc2ccnc3ccnc(c23)C1=O [DEMETHYLOXY-AAPTAMINE],5.2,< 0.05,,1.5,1.6,Active,,,,,,
C[C@H]1C[C@]2(O[C@H]3C[C@H]4[C@@H]5CC[C@H]6C[C@H](O)CC[C@]6(C)[C@H]5[C@@H](O)C[C@]4(C)[C@H]3[C@@]2(C)O)OC1(C)C [EPIHIPPURISTANOL],0.04,,,0.05,0.5,,,,,,,
C/C1=C/C(=O)O[C@@H]2C[C@@H](CC[C@H](C)/C=C\C=C\CC1)O[C@@](O)([C@@H]1CSC(=O)N1)C2 [LATRUNCULIN A],0.06,0.1,Active,0.06,4.1,,,,,,Non-toxic,146
[C-]#[N+][C@@]12CCC(=C)[C@H]3[C@H](CC(C)(C)NC=O)C[C@H](C)[C@@H](CC[C@@H]1C)[C@@H]32,5.3,2.9,,3.5,4.2,Active,,,,,,
Cn1cc2c3c1C(=O)C1=C(C3=NCC2)C2(C=C(Br)C(=O)C(Br)=C2)CCN1 [DISCORHABDIN],0.3,0.5,,0.1,0.5,Active,,,,,,
[C-]#[N+]C(C)(C)C[C@@H]1C[C@H](C)[C@H]2CC[C@H](C)[C@@]3([N+]#[C-])CCC(=C)[C@@H]1[C@H]23 [DIISOCYANOAMPHILECTENE],13,,,1.2,0.7,,,,,,,
C1=C\CC[C@]23CN4CCCC/C=C\CC[C@@]5(O[C@H]5[C@@H](c5nccc6c5[nH]c5ccccc56)[C@@H]2CC4)[C@@H]3NCCCC/1 [MANZAMINE B],4.5,,,1.6,6.6,,,,,,,
C1=C\CCCCN(CCc2nccc3c2[nH]c2ccccc23)CCCC/1 [MANZAMINE C],3.5,12,,1.5,2.6,Active,,,,,,
CO[C@H]([C@H](C)/C=C/N(C)C=O)[C@@H](C)C(=O)CC[C@H](C)[C@H](C[C@@H]1OC(=O)C[C@@H](OC(N)=O)C[C@H](C)C[C@H](O)[C@H](C)[C@@H](OC)c2coc(n2)-c2coc(n2)-c2coc(n2)/C=C/C[C@H](OC)[C@H]1C)OC [KABIRAMIDE C],0.8,0.3,,,0.3,Active,,,,,,
